# T cell modulator: modulators of CD8 T cell-vesicle binding, primary screen, mouse 2C CD8+ T cells, flow cytometry | 2C CD8+ T cell-vesicle binding; active compounds read low | response (vesicle binding), % at 7 µM | 330,000 tested, 0.068% active | AID 2052, 2009;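 active = response, share of CD8 T cells binding vesicles, and their 90th percentile fluorescence all below set limits, cut at about 80% in these data, passing the limit was not always enough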;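 also: values below 100% mean blocked vesicle binding to the CD8+ T cells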
#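 Material: murine 2C transgenic CD8+ T lymphocytes / Also added: QL9-peptide-loaded Drosophila micro-vesicles bearing Ld, ICAM-1 and B7-1 / Schedule: binding step 1.5 h, 37 °C, antibody labelling 20 min, ice / Signal: flow cytometry, PE anti-B7-1 (FL2) versus Alexa647 anti-CD8 (FL8), PFA-fixed / Evaluation: percent CD8+ FL2 mean versus row control / Benchmarks: naked versus QL9-loaded vesicles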
# HDAC3 inh: HDAC3 deacetylase inhibitors, primary screen, biochemical, fluorescence, cell-free homogeneous | Histone deacetylase 3 (Homo sapiens), O15379 | recombinant HDAC3, fluorogenic peptide/trypsin coupled | inhibition, % at 8.3 µM | 320,000 tested, 0.15% active; in the data active = inhibition above about 26%, passing the limit was not always enough
# JMJD2C inh: inhibitors of GASC-1 histone demethylase, primary screen, biochemical, fluorescence, DELFIA europium | inhibition, % at 2.35 µM | AID 2099, 2009 | 330,000 tested, 0.069% active | GST-JMJD2C(1-420) H3K9me3 demethylation;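 active = more than half of a compound's replicate wells show inhibition beyond 50%, single wells judged on their own value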;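 also: signal counts dimethyl H3K9 product captured on neutravidin plate; 0% = median of DMSO wells and 100% = 0.3 times that DMSO median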
# Arrestin-AP2 inh: inhibitors of beta-arrestin/AP2 binding, primary screen, biochemical, GPCR trafficking, flow cytometry | beta-arrestin 1 C-terminal peptide binding to AP2 beta2-adaptin appendage (human) | 340,000 tested, 0.31% active | inhibition, % at 10 µM | FITC-arrestin peptide / GST-AP2 beads; AP2 beta2 appendage carries R879A mutation | AID 504490, 2011;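 active = inhibition above a set limit, near 3 SD of compounds lacking own fluorescence, cut at about 54% in these data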;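 also: plate controls were DMSO wells for no effect and 5 µM unlabelled arrestin peptide for full effect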
#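 Test system: GST-tagged AP2 beta2-adaptin appendage (R879A) on 4 µm glutathione beads; also added: fluorescein-tagged arrestin peptide at 50 nM final; timing: 12 min plus 1 h, RT; signal: flow cytometry, FL1 (488/535 nm); read-out: percent drop in bead-associated FITC signal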
# LANA-H2A inh: blockers of LANA interaction with H2A/H2B – biochemical, FP readout, HTS, primary screen; Protein LANA1 (Human herpesvirus 8 type P (isolate GK18)), Q9QR71; cell-free LANA-H2A/H2B peptide, fluorescence polarization; inhibition, % (test concentration not listed); 320,000 tested, 0.6% active; AID 2629, 2010; in the data active = inhibition mostly above about 10%, no sharp cut-off; inactive = mostly below about 6.7%
# DSG3 Ab inh: inhibitors of pemphigus antibody binding to DSG3, primary screen, biochemical, bead-based, flow cytometry, scFv-GFP | binding (percent of control), % at 10 µM | Desmoglein-3 (Homo sapiens), P32926 | AID 588358, 2011 | DSG3-coupled beads, scFv-anti-DSG3-GFP binding; active compounds read low | 310,000 tested, 0.48% active;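 active = binding more than 3 SD below its plate's average and above zero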;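 also: hits lower antibody fragment binding to DSG3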
# * hit, by the source's call; i = inactive; u = inconclusive; x = no result given; + = active, no number. A selection: hits, their analogues and other compounds. The true share with any hit is near 1.6%.
SMILES,T cell modulator,HDAC3 inh,JMJD2C inh,Arrestin-AP2 inh,LANA-H2A inh,DSG3 Ab inh
CCCn1nc(C(=O)NNC(=O)c2cccc(S(=O)(=O)NC(C)C)c2)c2ccccc2c1=O,437,-2,8,28,-2,117
Cc1ccc(S(=O)(=O)Nc2cccc3c2O[C@H](CN(C)Cc2ccc(-c4ccccc4)cc2)[C@@H](C)CN([C@H](C)CO)C3=O)cc1,272,u,-17,21,10,100
CCCN(CC(=O)Nc1ccccc1OC)C(=O)CCNC(=O)c1ccccc1OC,311,-7,-1,4,41*,123
O=C(COc1cccc(F)c1)NNC(=O)Cc1ccc(Br)cc1,110,1,1,-7,0,x
CCC(C)N(C)C(=O)c1cc2ccccc2c(-c2ccccc2Cl)n1 (stereo not drawn),806,-4,-21,7,-2,20*
C[n+]1cn(Cc2ccc(C#N)cc2)c2ccccc21,88,-4,0,-2,-15,99
O=[N+]([O-])c1ccc2[nH]c(O)c(N=NC(=S)NCC3CCCO3)c2c1 (stereo not drawn),328,x,-2,6,x,99
O=C(NCCN1CCOCC1)c1cc(-c2ccc(F)cc2)on1,508,-4,2,5,182*,101
CCOc1cc(NC(=S)NCCCN2CCOCC2)c(OCC)cc1NC(=O)c1ccccc1,353,-6,1,4,2,98
O=C(NCc1cccnc1)c1ccc(-c2ccc(Cl)cc2)o1,0,-23,-9,x,1,58*
NC1=NN=C(c2ccc3c(c2)OCCO3)CS1,234,49*,-9,-18,5,117
CCN1CCN(CCCNC(=O)c2ccccc2NC(=O)C2=C(C)OCCS2)CC1,386,-1,6,-8,-4,106
Cc1[nH][nH]c(=O)c1C(c1ccc(N(C)C)c(Br)c1)c1c(C)[nH][nH]c1=O,69,-2,-24,11,60*,90
CC1C/C(=N\NC(=O)c2ccc(NS(=O)(=O)c3ccc(Br)cc3)cc2)CC(C)(C)C1 (stereo not drawn),411,37*,-2,0,0,101
Cc1cc(NC(=O)/C=C/c2ccc(F)cc2)n(-c2nc3ccccc3[nH]2)n1,485,-3,-8,0,-4,106
N#Cc1ccsc1NC(=O)C1CCCN1S(=O)(=O)c1cccs1 (stereo not drawn),200,3,-3,-4,6,88
O=C(Nc1nc(-c2cc3ccccc3o2)cs1)c1ccc(S(=O)(=O)N2CCCC2)cc1,362,-13,-3,13,3,93
CCC(C(=O)O)P(=O)(c1ccc(Cl)cc1)c1ccc(Cl)cc1 (stereo not drawn),146,-19,-1,48,13*,100
CC(C)Oc1ccc(S(=O)(=O)N2CCCCC2)cc1NC(=O)CC1OC(=O)c2ccccc21 (stereo not drawn),260,-2,-7,-2,-7,95
CC(C)(C)Nc1nc2nonc2nc1NC(C)(C)C,0.0*,1,10,9,5,102
Cc1ccc(-n2ncc3c(N4CCCC(C)C4)ncnc32)c(C)c1 (stereo not drawn),43*,0,7,4,1,102
O=C(CCN1C(=O)S/C(=C\c2ccccc2)C1=O)Nc1ccc(S(=O)(=O)Nc2nccs2)cc1,209,18,-9,16,-5,109
O=C(NCc1ccccn1)c1ccc(NS(=O)(=O)c2cccc(Cl)c2)cc1,328,-2,-2,3,38*,119
Cc1nc2ccccc2c2c1C(=O)NC2=O,763,-3,114,x,27*,x
CC(C(=O)O)N1C(=O)/C(=C/C=C/c2ccco2)SC1=S (stereo not drawn),244,11,18,32,4,69*
COc1ccccc1NC(=O)COC(=O)/C=C/c1ccc2c(c1)OCO2,123,-3,-10,30,14*,96
Cc1ccc(S(=O)(=O)NCCNS(=O)(=O)c2ccc(C)cc2)cc1,297,9,1,-124,19*,636

# Assay outcomes (PubChem BioAssay)
